Results from different studies.
Compare with care: the assays were run in different laboratories.

SMILES | test | test system | conditions | endpoint | value
Nc1nc2[nH]cc(CCc3ccc(C(=O)N[C@@H](CCC(=O)O)C(=O)O)cc3)c2c(=O)[nH]1 | – | human, plasma | intravenous, 500 mg/m², patients | clearance | 81.7 mL/min
C=CCNc1c(O)cc2c(O)c1C[C@@H](C)C[C@H](OC)[C@H](O)[C@@H](C)/C=C(\C)[C@H](OC(N)=O)[C@@H](OC)/C=C\C=C(/C)C(=O)N2 | – | human, plasma | intravenous, 400 mg/m², patients, infusion | clearance | 1630 mL/min
COc1ccnc(C(=O)N[C@H]2COC(=O)[C@H](Cc3ccccc3)[C@@H](OC(=O)C(C)C)[C@H](C)OC2=O)c1OCOC(=O)C(C)C | – | rat | oral | LD50 | > 2000 mg/kg
N=c1c2c(-c3ccccc3)c(-c3ccccc3)n(Cc3ccccc3)c2ncn1[C@H]1CC[C@H](O)CC1 | metabolic stability | Sprague-Dawley rat, hepatocytes | 1 µM | scaled CLint | 19 mL/min/kg
C[C@H]1COCCN1c1nc(NCc2cccnc2C(F)(F)F)c2cccnc2n1 | metabolic stability | rat, hepatocytes | – | hepatocyte CLint | 5 µL/min/10⁶ cells
NCCCNCCCCNCCCNc1cc2nc(-c3ccccc3Cl)[nH]c(=O)c2cc1F | – | male Sprague-Dawley rat | oral | LD50 | > 1000 mg/kg
Cc1cc(C)nc(Nc2ncc(C(=O)NCCc3c(C)[nH]c4ccccc34)cn2)c1 | metabolic stability | rat, liver microsomes | 1 µM | microsomal CLint | 185 µL/min/mg
Cc1c(C(=O)Nc2ccc(OC(F)(F)F)cc2)nc(-c2ccc(Cl)cc2Cl)n1-c1ccc(OS(=O)(=O)CCC(F)(F)F)cc1 | shake flask | aqueous buffer | pH 7.4 | logD | > 4
NC(=O)[C@@H]1CC(F)(F)CN1C(=O)c1ccc(N2CC(F)(F)C2)c(OCC2CC2)n1 | metabolic stability | human, hepatocytes | – | hepatocyte CLint | 14 µL/min/10⁶ cells
